Experimental data: ChEMBL document CHEMBL1255347, “Multiclonal outbreak of Klebsiella pneumoniae producing extended-spectrum beta-lactamase CTX-M-2 and novel variant CTX-M-59 in a neonatal intensive care unit in Brazil” (2008)
In brackets after ≈: the same amount, converted by molar mass.

Assays:
[1] = system: Escherichia coli; assay: Antimicrobial activity against Escherichia coli str. K-12 substr. DH10B harboring plasmid CTX-M-59; type: functional; settings: K-12 DH10B
Summary of the method: (§1)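 blaCTX-M PCR products were cut with XbaI/BamHI and cloned into pBC-SK(−), then electroporated into E. coli DH10B. Transformants were selected on LB agar with ampicillin 50 μg/ml and chloramphenicol 30 μg/ml, and sequences were confirmed. These clones were used for β-lactam MICs, with and without clavulanic acid.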

[2] = system: Klebsiella pneumoniae; assay: Antimicrobial activity against SHV-5 producing Klebsiella pneumoniae transconjugants/transformants with PFGE pulsotype D by Etest in presence of clavulanic acid; type: functional
Summary of the method: (§2)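 The recipient was E. coli XL1-Blue Rifr NAr. Plasmids moved by broth mating, with transconjugants selected on LB agar containing ampicillin, rifampin and nalidixic acid, each at 50 μg/ml. Where mating failed, alkaline-lysis plasmid extracts were electroporated and selected on ampicillin 50 μg/ml. β-lactam MICs were read by Etest, with and without clavulanic acid.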

[3] = system: Escherichia coli; assay: Antimicrobial activity against Escherichia coli str. K-12 substr. DH10B harboring plasmid CTX-M-2 in presence of clavulanic acid; type: functional; settings: K-12 DH10B; summary of the method: as §1
[4] = system: Klebsiella pneumoniae; assay: Antimicrobial activity against CTX-M-59 and TEM-1 producing Klebsiella pneumoniae transconjugants/transformants with PFGE pulsotype G by Etest in presence of clavulanic acid; type: functional; summary of the method: as §2
[5] = system: Klebsiella pneumoniae; assay: Antimicrobial activity against SHV-5 producing Klebsiella pneumoniae with PFGE pulsotype D by Etest; type: functional
Summary of the method: (§3)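 Clinical K. pneumoniae isolates from a neonatal ICU outbreak near São Paulo were typed by XbaI PFGE using Tenover criteria. Cultures were grown in LB broth at 37°C. Etest MICs followed the manufacturer's instructions, with cefotaxime and ceftazidime each tested with and without clavulanic acid.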

[6] = system: Klebsiella pneumoniae; assay: Antimicrobial activity against SHV-5 producing Klebsiella pneumoniae transconjugants/transformants with PFGE pulsotype D by Etest; type: functional; summary of the method: as §2
[7] = system: Klebsiella pneumoniae; assay: Antimicrobial activity against CTX-M-59 producing Klebsiella pneumoniae with PFGE pulsotype C by Etest in presence of clavulanic acid; type: functional; summary of the method: as §3
[8] = system: Klebsiella pneumoniae; assay: Antimicrobial activity against CTX-M-2 and TEM-1 producing Klebsiella pneumoniae transconjugants/transformants with PFGE pulsotype B by Etest; type: functional; summary of the method: as §2
[9] = system: Klebsiella pneumoniae; assay: Antimicrobial activity against CTX-M-2 and TEM-1 producing Klebsiella pneumoniae transconjugants/transformants with PFGE pulsotype F by Etest; type: functional; summary of the method: as §2
[10] = system: Klebsiella pneumoniae; assay: Antimicrobial activity against CTX-M-2 producing Klebsiella pneumoniae with PFGE pulsotype I by Etest in presence of clavulanic acid; type: functional; summary of the method: as §3
[11] = system: Klebsiella pneumoniae; assay: Antimicrobial activity against CTX-M-2 producing Klebsiella pneumoniae with PFGE pulsotype F by Etest; type: functional
[12] = system: Klebsiella pneumoniae; assay: Antimicrobial activity against CTX-M-2 and TEM-1 producing Klebsiella pneumoniae transconjugants/transformants with PFGE pulsotype J by Etest in presence of clavulanic acid; type: functional; summary of the method: as §2
[13] = system: Klebsiella pneumoniae; assay: Antimicrobial activity against CTX-M-2 producing Klebsiella pneumoniae with PFGE pulsotype B by Etest; type: functional; summary of the method: as §3
[14] = system: Klebsiella pneumoniae; assay: Antimicrobial activity against CTX-M-2 producing Klebsiella pneumoniae with PFGE pulsotype J by Etest in presence of clavulanic acid; type: functional; summary of the method: as §3
[15] = system: Klebsiella pneumoniae; assay: Antimicrobial activity against CTX-M-2 and TEM-1 producing Klebsiella pneumoniae transconjugants/transformants with PFGE pulsotype I by Etest in presence of clavulanic acid; type: functional; summary of the method: as §2
[16] = system: Klebsiella pneumoniae; assay: Antimicrobial activity against CTX-M-59 and TEM-1 producing Klebsiella pneumoniae transconjugants/transformants with PFGE pulsotype E by Etest in presence of clavulanic acid; type: functional; summary of the method: as §2
[17] = system: Klebsiella pneumoniae; assay: Antimicrobial activity against CTX-M-2 producing Klebsiella pneumoniae with PFGE pulsotype I by Etest; type: functional
[18] = system: Klebsiella pneumoniae; assay: Antimicrobial activity against CTX-M-59 producing Klebsiella pneumoniae with PFGE pulsotype C by Etest; type: functional
[19] = system: Escherichia coli; assay: Antimicrobial activity against Escherichia coli str. K-12 substr. DH10B harboring plasmid CTX-M-59 in presence of clavulanic acid; type: functional; settings: K-12 DH10B; summary of the method: as §1
[20] = system: Klebsiella pneumoniae; assay: Antimicrobial activity against CTX-M-2 and TEM-1 producing Klebsiella pneumoniae transconjugants/transformants with PFGE pulsotype F by Etest in presence of clavulanic acid; type: functional; summary of the method: as §2
[21] = system: Escherichia coli; assay: Antimicrobial activity against Escherichia coli str. K-12 substr. DH10B harboring plasmid CTX-M-2; type: functional; settings: K-12 DH10B; summary of the method: as §1
[22] = system: Klebsiella pneumoniae; assay: Antimicrobial activity against CTX-M-2 producing Klebsiella pneumoniae with PFGE pulsotype H by Etest; type: functional; summary of the method: as §3
[23] = system: Klebsiella pneumoniae; assay: Antimicrobial activity against CTX-M-2 producing Klebsiella pneumoniae with PFGE pulsotype F by Etest in presence of clavulanic acid; type: functional; summary of the method: as §3
[24] = system: Klebsiella pneumoniae; assay: Antimicrobial activity against CTX-M-2 producing Klebsiella pneumoniae with PFGE pulsotype A by Etest in presence of clavulanic acid; type: functional; summary of the method: as §3
[25] = system: Klebsiella pneumoniae; assay: Antimicrobial activity against CTX-M-2 and TEM-1 producing Klebsiella pneumoniae transconjugants/transformants with PFGE pulsotype A by Etest; type: functional; summary of the method: as §2
[26] = system: Klebsiella pneumoniae; assay: Antimicrobial activity against CTX-M-59 producing Klebsiella pneumoniae with PFGE pulsotype E by Etest in presence of clavulanic acid; type: functional
Summary of the method: (§4)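 MICs were determined by Etest strips following the manufacturer's instructions, using cefotaxime and ceftazidime each combined with clavulanic acid. The test strains were clinical NICU outbreak isolates confirmed as ESBL producers by disk diffusion. Pulsotypes were assigned by XbaI PFGE using Tenover relatedness criteria. Cultures were routinely grown in LB broth at 37°C.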

[27] = system: Klebsiella pneumoniae; assay: Antimicrobial activity against CTX-M-2 producing Klebsiella pneumoniae with PFGE pulsotype B by Etest in presence of clavulanic acid; type: functional; summary of the method: as §3
[28] = system: Klebsiella pneumoniae; assay: Antimicrobial activity against CTX-M-2 producing Klebsiella pneumoniae with PFGE pulsotype A by Etest; type: functional; summary of the method: as §3
[29] = system: Klebsiella pneumoniae; assay: Antimicrobial activity against CTX-M-59 producing Klebsiella pneumoniae with PFGE pulsotype E by Etest; type: functional
[30] = system: Klebsiella pneumoniae; assay: Antimicrobial activity against CTX-M-2 producing Klebsiella pneumoniae with PFGE pulsotype H by Etest in presence of clavulanic acid; type: functional
Summary of the method: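 Etest strips used per manufacturer's instructions to read MICs of cefotaxime and ceftazidime, each with clavulanic acid, on clinical NICU K. pneumoniae outbreak isolates. Isolates were typed by XbaI PFGE using Tenover criteria and routinely grown in LB broth at 37°C.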

[31] = system: Klebsiella pneumoniae; assay: Antimicrobial activity against CTX-M-2 producing Klebsiella pneumoniae with PFGE pulsotype J by Etest; type: functional
[32] = system: Klebsiella pneumoniae; assay: Antimicrobial activity against CTX-M-59 producing Klebsiella pneumoniae with PFGE pulsotype G by Etest; type: functional; summary of the method: as §3
[33] = system: Klebsiella pneumoniae; assay: Antimicrobial activity against CTX-M-59 producing Klebsiella pneumoniae with PFGE pulsotype G by Etest in presence of clavulanic acid; type: functional; summary of the method: as §4
[34] = system: Klebsiella pneumoniae; assay: Antimicrobial activity against SHV-5 producing Klebsiella pneumoniae with PFGE pulsotype D by Etest in presence of clavulanic acid; type: functional
[35] = system: Klebsiella pneumoniae; assay: Antimicrobial activity against CTX-M-2 and TEM-1 producing Klebsiella pneumoniae transconjugants/transformants with PFGE pulsotype I by Etest; type: functional; summary of the method: as §2
[36] = system: Klebsiella pneumoniae; assay: Antimicrobial activity against CTX-M-2 and TEM-1 producing Klebsiella pneumoniae transconjugants/transformants with PFGE pulsotype H by Etest in presence of clavulanic acid; type: functional
[37] = system: Klebsiella pneumoniae; assay: Antimicrobial activity against CTX-M-59 and TEM-1 producing Klebsiella pneumoniae transconjugants/transformants with PFGE pulsotype C by Etest in presence of clavulanic acid; type: functional; summary of the method: as §2
[38] = system: Klebsiella pneumoniae; assay: Antimicrobial activity against CTX-M-2 and TEM-1 producing Klebsiella pneumoniae transconjugants/transformants with PFGE pulsotype J by Etest; type: functional; summary of the method: as §2
[39] = system: Klebsiella pneumoniae; assay: Antimicrobial activity against CTX-M-59 and TEM-1 producing Klebsiella pneumoniae transconjugants/transformants with PFGE pulsotype G by Etest; type: functional; summary of the method: as §2
[40] = system: Klebsiella pneumoniae; assay: Antimicrobial activity against CTX-M-2 and TEM-1 producing Klebsiella pneumoniae transconjugants/transformants with PFGE pulsotype H by Etest; type: functional; summary of the method: as §2
[41] = system: Klebsiella pneumoniae; assay: Antimicrobial activity against CTX-M-59 and TEM-1 producing Klebsiella pneumoniae transconjugants/transformants with PFGE pulsotype C by Etest; type: functional; summary of the method: as §2
[42] = system: Klebsiella pneumoniae; assay: Antimicrobial activity against CTX-M-2 and TEM-1 producing Klebsiella pneumoniae transconjugants/transformants with PFGE pulsotype B by Etest in presence of clavulanic acid; type: functional; summary of the method: as §2
[43] = system: Klebsiella pneumoniae; assay: Antimicrobial activity against CTX-M-59 and TEM-1 producing Klebsiella pneumoniae transconjugants/transformants with PFGE pulsotype E by Etest; type: functional; summary of the method: as §2
[44] = system: Escherichia coli; assay: Antimicrobial activity against CTX-M-2 and TEM-1 producing Escherichia coli transconjugants/transformants with PFGE pulsotype A by Etest in presence of clavulanic acid

## CC(C)(O/N=C(\C(=O)N[C@@H]1C(=O)N2C(C(=O)[O-])=C(C[n+]3ccccc3)CS[C@H]12)c1csc(N)n1)C(=O)O [CEFTAZIDIME]
[1]
  MIC: 8 mg/L (≈ 14.6 µM)
[2]
  MIC: 0.19 mg/L
[3]
  MIC: 0.38 mg/L
[4]
  MIC: 0.38 mg/L
[5]
  MIC: 256 mg/L (≈ 468 µM)
[6]
  MIC: > 256 mg/L
[7]
  MIC: 0.38 mg/L
[8]
  MIC: 12 mg/L (≈ 22 µM)
[9]
  MIC: 16 mg/L (≈ 29.3 µM)
[10]
  MIC: 0.5 mg/L
[11]
  MIC: 8 mg/L (≈ 14.6 µM)
[12]
  MIC: 0.38 mg/L
[13]
  MIC: 24 mg/L (≈ 43.9 µM)
[14]
  MIC: 0.75 mg/L
[15]
  MIC: 0.19 mg/L
[16]
  MIC: 0.19 mg/L
[17]
  MIC: 4 mg/L (≈ 7.32 µM)
[18]
  MIC: 4 mg/L (≈ 7.32 µM)
[19]
  MIC: 0.38 mg/L
[20]
  MIC: 0.38 mg/L
[21]
  MIC: 8 mg/L (≈ 14.6 µM)
[22]
  MIC: 256 mg/L (≈ 468 µM)
[23]
  MIC: 1.5 mg/L
[24]
  MIC: 0.5 mg/L
[25]
  MIC: 8 mg/L (≈ 14.6 µM)
[26]
  MIC: 0.75 mg/L
[27]
  MIC: 0.75 mg/L
[28]
  MIC: 6 mg/L (≈ 11 µM)
[29]
  MIC: 8 mg/L (≈ 14.6 µM)
[30]
  MIC: > 4 mg/L
[31]
  MIC: 6 mg/L (≈ 11 µM)
[32]
  MIC: 12 mg/L (≈ 22 µM)
[33]
  MIC: 1 mg/L
[34]
  MIC: 0.25 mg/L
[35]
  MIC: 6 mg/L (≈ 11 µM)
[36]
  MIC: 0.25 mg/L
[37]
  MIC: 0.25 mg/L
[38]
  MIC: 12 mg/L (≈ 22 µM)
[39]
  MIC: 8 mg/L (≈ 14.6 µM)
[40]
  MIC: 8 mg/L (≈ 14.6 µM)
[41]
  MIC: 8 mg/L (≈ 14.6 µM)
[42]
  MIC: 0.19 mg/L
[43]
  MIC: 4 mg/L (≈ 7.32 µM)
[44]
  MIC: 0.19 mg/L
